From ChEMBL document CHEMBL2021847, “Identification of fused-ring alkanoic acids with improved pharmacokinetic profiles that act as G protein-coupled receptor 40/free fatty acid receptor 1 agonists” (J Med Chem, 2012) come the findings set out here.

Active and inactive are the calls of the source. No cut-off for these calls is given here. Some results are limits rather than exact numbers.

For series [1], the system named is Rattus norvegicus. Nature of the series: Antidiabetic activity in Wistar fatty rat assessed as increase in plasma insulin level at 10 mg/kg, po administered as single dose 4 hrs prior to glucose challenge measured after 120 mins by OGTT. The format is functional, organism-based. Also noted: dose 10 mg/kg. The gist of the method: (§1)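 Female Wistar fatty rats aged 17−19 weeks, fasted overnight. Given compound orally (10 mg/kg) or vehicle (0.5% methylcellulose), with oral glucose 1 g/kg 4 h later. Tail-vein sampling pre-dose, at 0, and at 10–120 min. Glucose by autoanalyzer, insulin by RIA.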

Series [2] has as its system Rattus norvegicus. Nature of the series: Antidiabetic activity in Wistar fatty rat assessed as decrease in plasma glucose level at 1 to 10 mg/kg, po administered as single dose 1 hr prior to glucose challenge measured after 120 mins by OGTT. The format is functional, organism-based. Put shortly: (§2)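 Female Wistar fatty rats aged 17−19 weeks, fasted overnight. Dosed orally in 0.5% methylcellulose (vehicle control), then given oral glucose 1 g/kg 1 h later. Tail-vein blood taken pre-dose, at 0, and at 10, 30, 60 and 120 min. Glucose by autoanalyzer, insulin by RIA. Glucose AUC0−120 min and incremental insulin AUC0−120 min calculated. n = 6, one-tailed Williams test versus vehicle.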

The test system of series [3] is Rattus norvegicus. Nature of the series: Antidiabetic activity in po dosed Wistar fatty rat assessed as decrease in plasma glucose level administered as single dose 1 hr prior to glucose challenge measured after 120 mins by OGTT. The format is functional. The note with it: read-out: MED. Put shortly: as §2
Series [4] relates to Rattus norvegicus. Put plainly: Antidiabetic activity in Wistar fatty rat assessed as increase in plasma insulin level at 1 to 10 mg/kg, po administered as single dose 1 hr prior to glucose challenge measured after 120 mins by OGTT. The format is functional, organism-based. Put shortly:
as §2

Series [5] addresses Free fatty acid receptor 1 (Rattus norvegicus, UniProt Q8K3T4). Nature of the series: Displacement of 3-[4-({2',6'-dimethyl-6-[(4-[3H])-phenylmethoxy]biphenyl-3-yl}methoxy)phenyl] propanoic acid from rat GPR40 receptor expressed in CHO cells after 90 mins by scintillation counting in presence of 0.2% BSA. The format is cell-based. The gist of the method: (§3)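 Membranes from CHO lines stably expressing human or rat GPR40/FFA1, in Tris-HCl pH 7.5 with EDTA, protease inhibitors, 0.05% CHAPS and 0.2% fatty acid-free BSA. Tritiated ligand at 2 or 6 nmol/L with graded test compound, 90 min at room temperature. Filter harvest, scintillation counting. Nonspecific binding with 10 μmol/L unlabeled ligand. IC50 by nonlinear regression, Ki via Cheng–Prusoff with measured Kd. Averages of n = 2 or 3.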

Series [6] deals with Rattus norvegicus. Put plainly: Antidiabetic activity in po dosed Wistar fatty rat assessed as increase in plasma insulin level administered as single dose 1 hr prior to glucose challenge measured after 120 mins by OGTT. The format is functional. As to conditions: read-out: MED. The gist of the method:
as §2

Series [7] concerns Rattus norvegicus. Put plainly: Antidiabetic activity in Wistar fatty rat assessed as decrease in plasma glucose level at 10 mg/kg, po administered as single dose 4 hrs prior to glucose challenge measured after 120 mins by OGTT. The format is functional, organism-based. The arrangement: dose 10 mg/kg. The gist of the method:
as §1

Series [8] is described as follows: Octanol-water partition coefficient, log D of the compound at pH 7.4 by reverse-phase liquid chromatography. The format is physicochemical.
The target of series [9] is T1, Free fatty acid receptor 1 (Homo sapiens, UniProt O14842). Nature of the series: Displacement of 3-[4-({2',6'-dimethyl-6-[(4-[3H])-phenylmethoxy]biphenyl-3-yl}methoxy)phenyl] propanoic acid from human GPR40 receptor expressed in CHO cells after 90 mins by scintillation counting in presence of 0.2% BSA. The format is cell-based. Put shortly: as §3
The target of series [10] is T1, Free fatty acid receptor 1. Put plainly: Agonist activity at human […] receptor expressed in CHO cells assessed as increase in intracellular calcium concentration after 90 secs by FLIPR assay in presence of 0.1% BSA. The format is functional, cell-based. The gist of the method:
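CHO dhfr cells stably expressing human GPR40/FFA1 (NM_005303) plated and held overnight at 37 °C in 5% CO2. Loaded 60 min at 37 °C with Fluo 4-AM 2.5 μg/mL, probenecid 2.5 mmol/L and 0.1% fatty acid-free BSA. Compounds added over a concentration range, Ca2+ rise followed 90 s. Response scaled between vehicle (0%) and 10 μM γ-linolenic acid (100%).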

The target in series [11] is T1, Free fatty acid receptor 1. Put plainly: Agonist activity at human […] receptor expressed in CHO cells assessed as increase in intracellular calcium concentration at 10 uM after 90 secs by FLIPR assay in presence of 0.1% BSA relative to control. The format is functional, cell-based. The gist of the method:
(§4)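 CHO dhfr cells stably expressing human GPR40/FFA1 (NM_005303) plated, incubated overnight at 37 °C in 5% CO2. Loaded 60 min at 37 °C with Fluo 4-AM (2.5 μg/mL), probenecid (2.5 mmol/L), 0.1% fatty acid-free BSA. Ca2+ rise monitored by FLIPR for 90 s after compound addition. Response expressed as % of 10 μM γ-linolenic acid response, vehicle-corrected.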

For series [12], the target named is T1, Free fatty acid receptor 1. Nature of the series: Agonist activity at human […] receptor expressed in CHO cells assessed as increase in intracellular calcium concentration at 1 uM after 90 secs by FLIPR assay in presence of 0.1% BSA relative to control. The format is functional, cell-based. The gist of the method: as §4

T1 sequence (O14842 whole entry): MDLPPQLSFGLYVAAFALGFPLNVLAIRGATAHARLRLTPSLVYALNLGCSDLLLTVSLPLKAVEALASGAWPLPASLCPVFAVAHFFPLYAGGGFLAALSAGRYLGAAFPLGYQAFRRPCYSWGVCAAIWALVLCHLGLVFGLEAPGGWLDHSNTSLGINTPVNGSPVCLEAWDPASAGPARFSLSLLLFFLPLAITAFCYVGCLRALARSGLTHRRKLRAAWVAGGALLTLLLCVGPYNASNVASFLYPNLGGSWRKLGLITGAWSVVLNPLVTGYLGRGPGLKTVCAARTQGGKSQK
Sequence of Free fatty acid receptor 1 (Rattus norvegicus, UniProt Q8K3T4) (Q8K3T4 whole entry): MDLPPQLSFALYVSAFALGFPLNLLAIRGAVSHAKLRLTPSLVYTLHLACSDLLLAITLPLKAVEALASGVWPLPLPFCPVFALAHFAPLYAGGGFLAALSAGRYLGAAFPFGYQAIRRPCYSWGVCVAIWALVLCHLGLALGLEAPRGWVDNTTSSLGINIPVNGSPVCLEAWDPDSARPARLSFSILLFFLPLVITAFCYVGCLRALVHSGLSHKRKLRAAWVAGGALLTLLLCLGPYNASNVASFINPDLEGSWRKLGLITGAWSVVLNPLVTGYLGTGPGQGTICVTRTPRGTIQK

With `CCOCCOc1cc(C)c(-c2cccc(COc3ccc4c(c3)OCC4CC(=O)O)c2)c(C)c1` (centres undefined), the outcome in the series with Rattus norvegicus [1], with Rattus norvegicus [2], in the series on Rattus norvegicus [4] and in the series on Rattus norvegicus [7] was Active. Also, the minimal effective dose with Rattus norvegicus [3] and with Rattus norvegicus [6] was 10 mg/kg each time. Moreover, the Ki in series [5] came out at 200 nM. This compound also gave a chromatographic logD in series [8] of 3.83.

`CCOCCOc1cc(C)c(-c2cccc(COc3ccc4c(c3)CCC(C(=O)O)C4)c2)c(C)c1` (centres undefined): the values for the Ki in [9] and in [5] were 280 nM and above 10000 nM, respectively. In addition, the EC50 in [10] was determined as 140 nM. For the same compound, the chromatographic logD in series [8] turned out to be 4.33.

For `Cc1cccc(C)c1-c1cccc(COc2ccc3c(c2)CCC3CC(=O)O)c1` (centres undefined), the EC50 in series [10] was 33 nM. For the same compound, in [8], the chromatographic logD is 4.4.

As for `O=C(O)CC1COc2cc(OCc3cccc(-c4csc5ccccc45)c3)ccc21` (centres undefined), the Ki is 290 nM in [9] and above 10000 nM in [5]. The EC50 in [10] stood at 39 nM. Moreover, the chromatographic logD in series [8] is 3.99.

For `O=C(O)CC1COc2cc(OCc3cccc(-c4ccc5sccc5c4)c3)ccc21` (centres undefined), the Ki in series [9] was 570 nM; in series [5], above 10000 nM. Further, the EC50 in [10] came out at 180 nM. For the same compound, the chromatographic logD in series [8] stood at 3.97.

Regarding `Cc1cccc(C)c1-c1cc(COc2ccc3c(c2)OCC3CC(=O)O)ccc1OCc1ccccc1` (centres undefined), the Ki in series [9] was determined as 6.9 nM; in [5], 170 nM. Besides, the EC50 in series [10] stood at 10 nM. Moreover, the chromatographic logD in series [8] was 4.53.

For the compound `Cc1cc(OCc2ccccc2)cc(C)c1-c1cccc(COc2ccc3c(c2)OCC3CC(=O)O)c1` (centres undefined), the Ki in series [9] amounted to 18 nM; in [5], 100 nM. The half-maximal effective concentration (EC50) in series [10] was determined as 28 nM. Moreover, the chromatographic logD in [8] amounted to 5.03.

On to `Cc1cccc(C)c1-c1cccc(COc2ccc3c(c2)CCCCC3CC(=O)O)c1` (centres undefined), for which the EC50 in [10] is 940 nM. In [8], this compound gave a chromatographic logD of 5.02.

In the case of `Cc1cc(C)c(-c2cccc(COc3ccc4c(c3)OCC4CC(=O)O)c2)c(C)c1` (centres undefined), the Ki in series [9] came to 36 nM; in series [5], 130 nM. In addition, the EC50 in [10] was determined as 33 nM. Also, the chromatographic logD in [8] came out at 4.47.

Turning to `Cc1cccc(C)c1-c1cccc(COc2ccc3c(ccn3CC(=O)O)c2)c1`, the Ki in [9] and in [5] was above 10000 nM throughout. Moreover, the values for the Efficacy in [11] and in series [12] were 101% and 2%, respectively. The chromatographic logD in series [8] amounted to 3.93.

Take `CCOCCOc1cc(C)c(-c2cccc(COc3ccc4c(c3)CCC(CC(=O)O)C4)c2)c(C)c1` (centres undefined): the values for the Ki in series [9] and in series [5] were 2100 nM and above 10000 nM, respectively. In [10], the EC50 came out at 510 nM. The chromatographic logD in series [8] amounted to 4.67.

In the case of `CCOCCOc1cc(C)c(-c2cccc(COc3ccc4c(c3)CC(CC(=O)O)C4)c2)c(C)c1` (centres undefined), the values for the Ki in [9] and in series [5] were 270 nM and above 10000 nM, respectively. Also, in [10], the EC50 worked out at 84 nM. The compound further registered a chromatographic logD in series [8] of 4.39.

Turning to `CCOCCOc1cc(C)c(-c2cccc(CNc3ccc4c(c3)OCC4CC(=O)O)c2)c(C)c1` (centres undefined), the Ki is 43 nM in series [9] and 110 nM in series [5]. The EC50 in [10] was found to be 48 nM. This compound also yielded a chromatographic logD in series [8] of 3.13.

Take `Cc1cccc(C)c1-c1cccc(COc2ccc3c(c2)CCCC3CC(=O)O)c1` (centres undefined): the EC50 in [10] was determined as 27 nM. The same compound came in with a chromatographic logD in [8] of 4.7.

On to `Cc1cccc(C)c1-c1cccc(COc2ccc3c(c2)OCCC(C(=O)O)C3)c1` (centres undefined), for which the EC50 in [10] came to 70 nM. The compound also showed a chromatographic logD in series [8] of 4.05.

For `COc1ccc(COc2ccc3c(c2)OCC3CC(=O)O)cc1-c1c(C)cccc1C` (centres undefined), the Ki in series [9] came to 130 nM; in [5] it was 1600 nM. Moreover, in series [10], the EC50 stood at 24 nM. Also, the chromatographic logD in series [8] was 3.31.

For `Cc1cccc(C)c1-c1cccc(COc2ccc3c(n2)CCC3CC(=O)O)c1` (centres undefined), the Ki in series [9] and in series [5] was above 10000 nM throughout. For the same compound, the EC50 in series [10] worked out at 570 nM. For the same compound, the chromatographic logD in series [8] stood at 3.88.

In the case of `Cc1ccc2ccccc2c1-c1cccc(COc2ccc3c(c2)OCC3CC(=O)O)c1` (centres undefined), the values for the Ki in series [9] and in [5] were 41 nM and 470 nM, respectively. Besides, the EC50 in series [10] is 21 nM. In [8], this compound returned a chromatographic logD of 4.33.

Turning to `Cc1cccc(C)c1-c1cccc(COc2ccc3c(c2)CC3CC(=O)O)c1` (centres undefined), the Ki in series [9] is 1200 nM; in series [5], above 10000 nM. Also, in [10], the 50% effective concentration (EC50) is 69 nM. The compound further gave a chromatographic logD in series [8] of 4.12.

Take `CCOCCOc1cc(C)c(-c2cccc(COc3ccc4c(c3)CC(C(=O)O)C4)c2)c(C)c1` (centres undefined): the Ki in series [9] and in [5] was above 10000 nM each time. Moreover, the EC50 in series [10] stood at 960 nM. The compound also returned a chromatographic logD in series [8] of 4.11.

For `Cc1cccc(C)c1-c1cccc(COc2ccc3c(CC(=O)O)coc3c2)c1`, the EC50 in [10] is 4900 nM. In addition, the chromatographic logD in [8] was found to be 4.04.

In the case of `Cc1cccc(C)c1-c1cccc(COc2ccc3c(c2)OCC3CC(=O)O)c1` (centres undefined), the EC50 in series [10] was 27 nM. The compound further had a chromatographic logD in [8] of 3.88.

As for `Cc1ccc(-c2cccc(COc3ccc4c(c3)OCC4CC(=O)O)c2)c(C)c1` (centres undefined), the inhibition constant Ki was determined as 57 nM in [9] and 1600 nM in series [5]. Besides, in series [10], the EC50 worked out at 29 nM. Also, the chromatographic logD in series [8] stood at 4.15.

As to `CCOCCOc1cc(C)c(-c2cccc(COc3ccc4c(c3)COC4CC(=O)O)c2)c(C)c1` (centres undefined), the Ki in [9] turned out to be 390 nM; in series [5] it was 67 nM. Also, the EC50 in [10] stood at 91 nM. This compound gave a chromatographic logD in series [8] of 3.61.

For the compound `CCOCCOc1cc(C)c(-c2cccc(COc3ccc4c(c3)CC(=O)N4CC(=O)O)c2)c(C)c1`, the Ki in series [9] and in series [5] was above 10000 nM in each case. For the same compound, the Efficacy in series [11] turned out to be 59%; in series [12] it was 2%. Moreover, the chromatographic logD in series [8] turned out to be 3.41.
